Data taken from ChEMBL document CHEMBL2034908, “Isoxazolo(aza)naphthoquinones: a new class of cytotoxic Hsp90 inhibitors” (Eur J Med Chem, 2012).

Assays:
NCI-H460 [1] = assay: Cytotoxicity against human NCI-H460 cells after 72 hrs; assay type: functional, cell-based; details: NCI-H460, 72 h
Procedure, shortened: (§1)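 Compounds were dissolved fresh in DMSO and diluted in culture medium. Cells were exposed for 72 h at 37 °C in medium with 10% heat-inactivated FBS under 5% CO2. IC50 reported ± SD. STO cells were grown in 50/50 DMEM-Ham's F12 with 10% FBS and 2 mM L-Gln.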

[2] = Cytotoxicity against human STO cells after 72 hrs; assay type: functional, cell-based; procedure, shortened: as §1
[3] = Binding affinity to Hsp90 after 4 hrs by GM-FITC based fluorescence polarization assay
Procedure, shortened: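 Commercial Hsp90 at 30 nM was mixed with GM-FITC tracer at 5 nM and serially diluted compound. Buffer: 20 mM HEPES(K) pH 7.3, 50 mM KCl, 5 mM MgCl2, 20 mM Na2MoO4, 0.01% NP40, with fresh 0.1 mg/ml bovine gamma globulin and 2 mM DTT. Shaken 4 h at 4 °C, then FP read in mP. IC50 is the concentration displacing 50% of tracer, from triplicate wells by nonlinear least-squares fit.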

A-431 = assay: Cytotoxicity against human A431 cells after 72 hrs; assay type: functional, cell-based; details: A-431, 72 h
NCI-H460 [4] = assay: Cytotoxicity against human NCI-H460 cells at >1 uM after 72 hrs; assay type: functional

| Compound | IC50 (NCI-H460 [1]) | IC50 [2] | IC50 [3] | pIC50 [3] | IC50 (A-431) | Activity (NCI-H460 [4]) |
| --- | --- | --- | --- | --- | --- | --- |
| COc1cccc2c1C(=O)c1c(-c3cc[n+](Cc4ccccc4)cc3)noc1C2=O.[Br-] | 0.18 µM | 0.168 µM | 0.34 µM | 6.47 | 0.168 µM |  |
| O=C1c2ccccc2C(=O)c2c(-c3ccc[n+](Cc4ccccc4)c3)noc21.[Br-] | 0.021 µM | 0.01 µM | 0.77 µM | 6.11 | 0.02 µM |  |
| CC(=O)Oc1cccc2c1C(=O)c1c(-c3cc[n+](Cc4ccccc4)cc3)noc1C2=O.[Br-] | > 1 µM | 3.96 µM | 0.031 µM | 7.51 | 3.96 µM | 32% |
| O=C1c2ccccc2C(=O)c2c(-c3ccc(F)cc3)noc21 | 0.35 µM | 0.02 µM | 200 µM | 3.7 | 0.26 µM |  |
| O=C1c2ccccc2C(=O)c2c(-c3ccccc3O)noc21 | > 1 µM | 3.4 µM | 1.55 µM | 5.81 | 3.4 µM |  |
| O=C1c2cccc(O)c2C(=O)c2c(-c3cc[n+](Cc4ccccc4)cc3)noc21.[Br-] | 0.88 µM | 21.6 µM | 0.098 µM | 7.01 | 21.6 µM |  |
| O=C1c2ccccc2C(=O)c2c(-c3cccc[n+]3Cc3ccccc3)noc21.[Br-] | > 1 µM | 2.24 µM | 200 µM | 3.7 | 2.24 µM |  |
| COc1cccc2c1C(=O)c1c(-c3ccncc3)noc1C2=O | 0.88 µM | 0.261 µM | 1.9 µM | 5.72 | 0.33 µM |  |
| O=C1c2ccccc2C(=O)c2c(-c3ccncc3)noc21 | 0.14 µM | 0.011 µM | 0.39 µM | 6.41 | 0.056 µM |  |
| O=C1c2ccccc2C(=O)c2c(-c3ccc4[nH]ccc4c3)noc21 | 0.3 µM | 0.32 µM | > 100 µM | 5.71 | 0.32 µM |  |
| O=C1c2ccccc2C(=O)c2c(-c3ccc[n+](Cc4cnccn4)c3)noc21.[Br-] | 0.046 µM | 0.11 µM | 0.51 µM | 6.29 | 0.042 µM |  |
| CC(=O)Oc1c2ccccc2c(OC(C)=O)c2c(-c3ccc(F)cc3)noc12 | > 1 µM | 0.67 µM | > 100 µM |  | 0.69 µM |  |
| O=C1c2cccc(O)c2C(=O)c2c(-c3ccncc3)noc21 | 0.88 µM | 0.103 µM | > 100 µM |  | 0.068 µM |  |
| COc1ccc(-c2noc3c2C(=O)c2cnccc2C3=O)cc1 | 0.446 µM | 0.092 µM | 1.6 µM | 5.61 | 0.098 µM |  |
| O=C1c2ccccc2C(=O)c2c(-c3cc(Cl)c(O)cc3O)noc21 | > 1 µM | 1 µM | 4.2 µM | 5.38 | 23 µM |  |
| C[n+]1ccc(-c2noc3c2C(=O)c2ccccc2C3=O)cc1.[I-] | 0.33 µM | 1.2 µM | 0.63 µM | 6.2 | 0.48 µM |  |
| O=C1c2ccccc2C(=O)c2c(-c3ccccn3)noc21 | 1 µM | 0.02 µM | 1.06 µM | 5.97 | 0.34 µM |  |
| O=C1c2ccccc2C(=O)c2c(-c3cc[n+](Cc4cnccn4)cc3)noc21.[Br-] | 0.017 µM | 0.22 µM | 0.68 µM | 6.17 | 0.052 µM |  |
